Measured values as given in ChEMBL document CHEMBL1142962, “Antiproliferative prenylated stilbenes and flavonoids from Macaranga alnifolia from the Madagascar rainforest” (J Nat Prod, 2007).
pIC50: −log10 of the molar value.

Key:
BT-549 = assay: Growth inhibition of BT549 cells; format: functional; conditions: Homo sapiens
T47D = assay: Growth inhibition of T47D cells; format: functional; conditions: Homo sapiens
In short: (§1)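 Tested in the NCI 60 human tumour cell line screen, which was run by NCI. The value for each line is the GI50, the concentration giving 50% growth inhibition. Results are also shown as a mean graph across the full panel.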

OVCAR-3 = assay: Growth inhibition of OVCAR-3 cells; format: functional; conditions: Homo sapiens
OVCAR-4 = assay: Growth inhibition of OVCAR4 cells; format: functional; conditions: Homo sapiens
OVCAR-8 = assay: Growth inhibition of OVCAR8 cells; format: functional; conditions: Homo sapiens; in short: as §1
SK-OV-3 = assay: Growth inhibition of SKOV3 cells; format: functional; conditions: Homo sapiens
MOLT-4 = assay: Growth inhibition of MOLT4 cells; format: functional; conditions: Homo sapiens; in short: as §1
SF-295 = assay: Growth inhibition of SF295 cells; format: functional; conditions: Homo sapiens; in short: as §1
A498 = assay: Growth inhibition of A498 cells; format: functional; conditions: Homo sapiens; in short: as §1
CAKI-1 = assay: Growth inhibition of CAKI1 cells; format: functional; conditions: Homo sapiens; in short: as §1
CCRF-CEM = assay: Growth inhibition of CCRF-CEM cells; format: functional; conditions: Homo sapiens; in short: as §1
K562 = assay: Growth inhibition of K562 cells; format: functional; conditions: Homo sapiens; in short: as §1
RPMI-8226 = assay: Growth inhibition of RPMI8226 cells; format: functional; conditions: Homo sapiens
A549 = assay: Growth inhibition of A549/ATCC cells; format: functional; conditions: Homo sapiens
EKVX = assay: Growth inhibition of EKVX cells; format: functional; conditions: Homo sapiens; in short: as §1
HOP-62 = assay: Growth inhibition of HOP62 cells; format: functional; conditions: Homo sapiens
HOP-92 = assay: Growth inhibition of HOP92 cells; format: functional; conditions: Homo sapiens
NCI-H23 = assay: Growth inhibition of NCI-H23 cells; format: functional; conditions: Homo sapiens
NCI-H322M = assay: Growth inhibition of NCI-H322M cells; format: functional; conditions: Homo sapiens
NCI-H460 = assay: Growth inhibition of NCI-H460 cells; format: functional; conditions: Homo sapiens
NCI-H522 = assay: Growth inhibition of NCI-H522 cells; format: functional; conditions: Homo sapiens; in short: as §1
HCC 2998 = assay: Growth inhibition of HCC2998 cells; format: functional; conditions: Homo sapiens
HCT-116 = assay: Growth inhibition of HCT116 cells; format: functional; conditions: Homo sapiens
HCT-15 = assay: Growth inhibition of HCT15 cells; format: functional; conditions: Homo sapiens
[1] = system: A2780 (human ovarian cancer); assay: Antiproliferative activity against drug-sensitive human A2780 cells
[2] = read-out: Log LC50 (the source's name) (converted)

COc1cc(/C=C/c2cc(O)c(CC=C(C)C)c(O)c2)cc2c1O[C@]1(C)C[C@@H](O)[C@@H](O)C(C)(C)[C@H]1C2 [SCHWEINFURTHIN E]
GI50 (BT-549): 1510 nM | CC50 (BT-549; [2]): > 100000 nM | TGI (BT-549; read-out: Log TGI (converted)): 13200 nM | GI50 (T47D): 3240 nM | CC50 (T47D; [2]): > 100000 nM | TGI (T47D; read-out: Log TGI (converted)): > 100000 nM | GI50 (OVCAR-3; read-out: GI50): 2200 nM | CC50 (OVCAR-3; [2]): 24000 nM | TGI (OVCAR-3; read-out: Log TGI (converted)): 8320 nM | GI50 (OVCAR-3; read-out: pGI50 (converted)): 6170 nM | LC50 (OVCAR-4): > 100000 nM | GI50 (OVCAR-4; read-out: GI50): 2200 nM | TGI (OVCAR-4; read-out: Log TGI (converted)): 9330 nM | GI50 (OVCAR-4; read-out: pGI50 (converted)): 575 nM | GI50 (OVCAR-8; read-out: GI50): 2200 nM | CC50 (OVCAR-8; [2]): > 100000 nM | TGI (OVCAR-8; read-out: Log TGI (converted)): 6760 nM | GI50 (OVCAR-8; read-out: pGI50 (converted)): 2510 nM | LC50 (SK-OV-3): 93300 nM | GI50 (SK-OV-3; read-out: GI50): 2200 nM | TGI (SK-OV-3; read-out: Log TGI (converted)): 11000 nM | GI50 (SK-OV-3; read-out: pGI50 (converted)): 2750 nM | GI50 (MOLT-4; read-out: GI50): < 10 nM | CC50 (MOLT-4; [2]): > 100000 nM | TGI (MOLT-4; read-out: Log TGI (converted)): < 10 nM | TGI (MOLT-4; read-out: TGI): < 10 nM | GI50 (MOLT-4; read-out: pGI50 (converted)): < 10 nM | GI50 (SF-295): < 10 nM | TGI (SF-295): < 10 nM | LC50 (A498): > 100000 nM | GI50 (A498; read-out: GI50): < 10 nM | TGI (A498; read-out: Log TGI (converted)): < 10 nM | TGI (A498; read-out: TGI): < 10 nM | GI50 (A498; read-out: pGI50 (converted)): < 10 nM | GI50 (CAKI-1; read-out: GI50): < 10 nM | CC50 (CAKI-1; [2]): 550 nM | TGI (CAKI-1; read-out: Log TGI (converted)): < 10 nM | TGI (CAKI-1; read-out: TGI): < 10 nM | GI50 (CAKI-1; read-out: pGI50 (converted)): < 10 nM | GI50 (CCRF-CEM): < 10 nM | CC50 (CCRF-CEM; [2]): > 100000 nM | TGI (CCRF-CEM; read-out: Log TGI (converted)): 10000 nM | GI50 (K562): < 10 nM | TGI (K562; read-out: Log TGI (converted)): 692 nM | GI50 (RPMI-8226): < 10 nM | CC50 (RPMI-8226; [2]): > 100000 nM | TGI (RPMI-8226; read-out: Log TGI (converted)): 52.5 nM | GI50 (A549): < 10 nM | CC50 (A549; [2]): > 100000 nM | TGI (A549; read-out: Log TGI (converted)): 12600 nM | GI50 (EKVX): 2140 nM | CC50 (EKVX; [2]): > 100000 nM | TGI (EKVX; read-out: Log TGI (converted)): 28200 nM | GI50 (HOP-62): < 10 nM | CC50 (HOP-62; [2]): 7760 nM | TGI (HOP-62; read-out: Log TGI (converted)): 75.9 nM | GI50 (HOP-92): 794 nM | CC50 (HOP-92; [2]): > 100000 nM | TGI (HOP-92; read-out: Log TGI (converted)): 5130 nM | GI50 (NCI-H23): 240 nM | CC50 (NCI-H23; [2]): 13800 nM | TGI (NCI-H23; read-out: Log TGI (converted)): 2340 nM | GI50 (NCI-H322M): 288 nM | CC50 (NCI-H322M; [2]): 13800 nM | TGI (NCI-H322M; read-out: Log TGI (converted)): 2240 nM | GI50 (NCI-H460): 151 nM | CC50 (NCI-H460; [2]): > 100000 nM | TGI (NCI-H460; read-out: Log TGI (converted)): > 100000 nM | GI50 (NCI-H522): 2000 nM | CC50 (NCI-H522; [2]): > 100000 nM | TGI (NCI-H522; read-out: Log TGI (converted)): > 100000 nM | GI50 (HCC 2998): 1020 nM | CC50 (HCC 2998; [2]): 6460 nM | TGI (HCC 2998; read-out: Log TGI (converted)): 2570 nM | GI50 (HCT-116): 20.9 nM | CC50 (HCT-116; [2]): 6920 nM | TGI (HCT-116; read-out: Log TGI (converted)): 871 nM | GI50 (HCT-15): 603 nM | CC50 (HCT-15; [2]): 26900 nM | TGI (HCT-15; read-out: Log TGI (converted)): 3630 nM | pIC50 [1]: 6.59
